The results in this text go back to ChEMBL document CHEMBL3739385, “Stelleralides D-J and Anti-HIV Daphnane Diterpenes from Stellera chamaejasme” (J Nat Prod, 2015).

Series [1] can be described thus: Selectivity index, ratio of CC50 for human MT4 cells to EC50 for HIV-1 NL4-3 infected in MT4 cells. In kind it is toxicity, cell-based. Conditions: read-out: Ratio CC50/EC50.
The subject of series [2] is Human immunodeficiency virus 1. In words: Antiviral activity against HIV-1 NL4-3 infected in MT4 cells assessed as viral replication measured on day 4 post infection by ELISA. The conditions noted are these: Human immunodeficiency virus 1, NL4-3, MT4, 96 h. Type of series: functional, organism-based. In outline: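 HIV-1 NL4-3 at MOI 0.001 infects MT4 cells in the presence of graded compound concentrations. Fresh medium with compound is added 48 h after infection to keep the cells growing. On day 4 post-infection, replication is read by p24 ELISA.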
On the technique in general: An ELISA detects its analyte on a solid surface through an enzyme-linked reagent.

For a further series, the system named is MT4. In words: Cytotoxicity against human MT4 cells by cellTiterGlo assay. Type of series: cell-based. In outline: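 MT4 cells are cultured in parallel with the antiviral assay and treated with compounds. Viability is read with CellTiter-Glo luminescent reagent, which quantifies ATP in metabolically active cells. CC50, the concentration reducing viable cells by 50%, is calculated from the dose-response curve.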
On the technique in general: ATP-based viability assays read luminescence as a measure of living cells.

pEC50: −log10 of the molar value. Some results are limits rather than exact numbers.

In the case of `C=C(C)[C@@]12O[C@@]3(/C=C/C=C/CCCCCCCCC)O[C@@H]1[C@@H]1[C@@H]4O[C@]4(CO)[C@@H](O)[C@]4(O)C(=O)C(C)=C[C@H]4[C@@]1(O3)[C@H](C)[C@H]2OC(C)=O`, in series [1], the selectivity ratio is at least 1300. Moreover, the pEC50 (in general, −log10 of the EC50, conventionally taken in molar units) in series [2] was 7.92. Besides, in the series with MT4, the CC50 (commonly the concentration that lowers cell viability or growth by half) was at least 15600 nM.
For `C=C(C)[C@]12C[C@@H](COC(=O)c3ccccc3)[C@]34OC5(CCCCCCC[C@H](C)[C@@H]6[C@@H]3[C@]3(O[C@]6(C)OC3=O)[C@H](O)[C@@]3(COC(=O)CCCCCCC/C=C\C/C=C\CCCCC)O[C@H]3[C@H]4[C@H]1O5)O2`, in that order: at least 1, 5.17 and at least 10800 nM.
For `C=C(C)[C@]12C[C@@H](COC(=O)c3ccccc3)[C@@]34OC5(O[C@@H]1[C@@H]3[C@@H]1O[C@]1(CO)[C@@H](O)[C@@]1(O)[C@H]4[C@H]([C@H](C)[C@@H]1OC(=O)c1ccccc1)[C@H](C)C[C@@H](OC(=O)c1ccccc1)CCCC[C@H]5O)O2`, in that order: at least 15300, 9.14 and at least 11200 nM.
The matching figures for `C=C(C)[C@]1(O)C[C@@H](C)[C@@]2(O)[C@H]([C@H]1OC(=O)/C=C/C=C/CCCCCCCCC)[C@@H]1O[C@]1(CO)[C@@H](O)[C@]1(O)C(=O)C(C)=C[C@H]12`: at least 281, 7.23 and at least 16600 nM.
Regarding `C=C(C)[C@]12C[C@@H](C)[C@@]34OC(/C=C/C=C/CCCCCCCCCC)(O[C@@H]1[C@@H]3[C@@H]1O[C@]1(CO)[C@@H](O)[C@]1(O)C(=O)C(C)=C[C@H]14)O2`, in series [1], the selectivity ratio is at least 1280. The negative-log EC50 (pEC50) in series [2] is 7.89. This compound yielded a 50% cytotoxic concentration (CC50) in the series on MT4 of at least 16700 nM.
The matching figures for `C=C(C)[C@]12C[C@@H](COC(=O)c3ccccc3)[C@]34OC5(CCCCCCC[C@H](C)[C@@H]6[C@@H]3[C@]3(O[C@]6(C)OC3=O)[C@H](O)[C@@]3(CO)O[C@H]3[C@H]4[C@H]1O5)O2`: at least 41, 6.48 and at least 13800 nM.
The matching figures for `C=C(C)[C@]12C[C@@H](COC(=O)c3ccccc3)[C@]34OC5(CCCCCCC[C@H](C)[C@@H]6[C@@H]3[C@]3(O[C@]6(C)OC3=O)[C@H](O)[C@@]3(COC(=O)CCCCCCCCCCCCCCC)O[C@H]3[C@H]4[C@H]1O5)O2`: at least 18, 6.23 and at least 11100 nM.
As to `C=C(C)[C@@]12OC3(/C=C/C=C/CCCCCCCCCC)O[C@@H]1[C@@H]1[C@@H]4O[C@]4(CO)[C@@H](O)[C@]4(O)C(=O)C(C)=C[C@H]4[C@@]1(O3)[C@H](C)[C@H]2OC(C)=O`, the selectivity ratio in series [1] was at least 392. The negative logarithm of the EC50 (pEC50) in series [2] is 7.41. Further, in the series with MT4, the 50% cytotoxic concentration (CC50) was at least 15300 nM.
The matching figures for `C=C(C)[C@]12C[C@@H](COC(=O)c3ccccc3)[C@@]34OC5(O[C@@H]1[C@@H]3[C@@H]1O[C@]1(COC(=O)c1ccccc1)[C@@H](O)[C@@]1(O)[C@H]4[C@H]([C@H](C)[C@@H]1O)[C@H](C)CCCCCC[C@H]5O)O2`: at least 13200, 9.01 and at least 12900 nM.
For `C=C(C)[C@]12C[C@@H](C)[C@@]34O[C@](/C=C/C=C/CCCCCCCCC)(O[C@@H]1[C@@H]3[C@@H]1O[C@]1(CO)[C@@H](O)[C@]1(O)C(=O)C(C)=C[C@H]14)O2`, in that order: at least 5380, 8.59 and at least 14000 nM.
For `C=C(C)[C@]12C[C@@H](COC(C)=O)[C@@]34OC5(O[C@@H]1[C@@H]3[C@@H]1O[C@]1(CO)[C@@H](O)[C@@]1(O)[C@H]4[C@H]([C@H](C)[C@@H]1OC(=O)c1ccccc1)[C@H](C)C[C@@H](OC(=O)c1ccccc1)CCCC[C@H]5O)O2`, in that order: at least 12900, 9.03 and at least 12000 nM.
`C=C(C)[C@]1(O)C[C@@H](C)[C@@]2(O)[C@H]([C@H]1OC(=O)/C=C/C=C/CCCCCCCCC)[C@H](O)[C@@](O)(CO)[C@@H](O)[C@]1(O)C(=O)C(C)=C[C@H]12`: the selectivity ratio in series [1] was at least 100. Further, in series [2], the negative-log EC50 (pEC50) was 7.36. The compound further yielded a CC50 in the series with MT4 of at least 4400 nM.
For the compound `C=C(C)[C@]12C[C@@H](COC(=O)c3ccccc3)[C@@]34OC5(O[C@@H]1[C@@H]3[C@@H]1O[C@]1(CO)[C@@H](O)[C@@]1(O)[C@H]4[C@H]([C@H](C)[C@@H]1OC(=O)c1ccccc1)[C@H](C)CCCCCC[C@H]5O)O2`, the selectivity ratio in series [1] is at least 21500. For the same compound, the pEC50 in series [2] was 10.22. Besides, in the series on MT4, the CC50 was at least 1290 nM.
For `C=C(C)[C@]12C[C@@H](C)[C@@]34OC5(CCCCCCC[C@@H](C)[C@H]6[C@H](C)[C@H](OC(=O)c7ccccc7)[C@@](O)([C@H](O)[C@@]7(CO)O[C@H]7[C@H]3[C@H]1O5)[C@@H]64)O2`, in that order: at least 14300, 8.96 and at least 15700 nM.
For `C=C(C)[C@]12C[C@@H](C)[C@]34O[C@]5(CCCCCCC[C@H](C)[C@@H]6[C@@H]3[C@]3(O[C@]6(C)OC3=O)[C@H](O)[C@@]3(CO)O[C@H]3[C@H]4[C@H]1O5)O2`, in that order: at least 16, 5.95 and at least 18300 nM.
`C=C(C)[C@@]1(O)[C@H](OC(=O)/C=C/C=C/CCCCCCCCC)[C@@H]2[C@@H]3O[C@]3(CO)[C@@H](O)[C@]3(O)C(=O)C(C)=C[C@H]3[C@@]2(O)[C@H](C)[C@H]1OC(C)=O`: in series [1], the selectivity ratio is at least 345. Besides, the negative-log EC50 (pEC50) in series [2] is 7.36. The same compound returned a CC50 with MT4 of at least 15200 nM.
Turning to `C=C(C)[C@]12C[C@@H](COC(=O)c3ccccc3)[C@@]34OC5(CCCCCCC[C@@H](C)[C@H]6[C@H](C)C(=O)[C@@](O)([C@H](O)[C@@]7(CO)O[C@H]7[C@H]3[C@H]1O5)[C@@H]64)O2`, in series [1], the selectivity ratio was at least 318. Also, in series [2], the pEC50 was 7.32. Also, in the series on MT4, the CC50 is at least 15300 nM.
The matching figures for `C=C(C)[C@@]12OC3(/C=C/C=C/CCCCCCCCCC)O[C@@H]1[C@@H]1[C@@H]4O[C@]4(CO)[C@@H](O)[C@]4(O)C(=O)C(C)=C[C@H]4[C@@]1(O3)[C@H](C)[C@H]2O`: at least 135, 6.92 and at least 16300 nM.
Consider `C=C(C)[C@]12C[C@@H](C)[C@@]34O[C@](CCCCCCCCC)(O[C@@H]1[C@@H]3[C@@H]1O[C@]1(CO)[C@@H](O)[C@]1(O)C(=O)C(C)=C[C@H]14)O2` [SIMPLEXIN], for which the selectivity ratio in series [1] is at least 400. Moreover, the pEC50 in series [2] was 7.33. For the same compound, in the series on MT4, the CC50 was at least 18800 nM.
Compound `Cc1cn([C@H]2C[C@H](N=[N+]=[N-])[C@@H](CO)O2)c(=O)[nH]c1=O` [ZIDOVUDINE] gave a CC50 with MT4 of at least 3740 nM.
